Results reported in ChEMBL document CHEMBL3526029, “Disposition and metabolism of GSK2251052 in humans: a novel boron-containing antibiotic” (Drug Metab Dispos, 2013).
One block for each molecule: values may come before it.

Tests used:
[1] = AUC (0 to infinity) in healthy human plasma at 1500 mg, iv infusion for 1 hr as single dose; type: ADME, organism-based; design: dose 1500 mg, route intravenous, time infinity
In short: (§1)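 Six fasted healthy men received 1500 mg [14C]GSK2251052 as a 1-h constant-rate i.v. infusion. K2EDTA plasma was sampled from predose to 72 h, with profiling samples added at 96, 144 and 336 h. Parent and M3 were measured by validated LC/MS/MS after methanol/formic acid precipitation with stable-label internal standards (range 5–10,000 ng/ml). Noncompartmental analysis used actual times, linear-up/log-down trapezoids and CL = dose/AUC(0-∞).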

[2] = Cmax in cynomolgus monkey at 35 mg/kg, iv administered as single infusion for 1 hr; type: ADME, organism-based, Macaca fascicularis; design: dose 35 mg/kg, route intravenous; conditions: in vivo
In short: (§2)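 Male cynomolgus monkeys given a 1-h i.v. infusion at 35 mg/kg (7 mg/ml in saline, pH 5, 5 ml/kg/h). Where 4-MP was used, it was given by oral gavage 1 h before infusion (8.75 mg/ml in water, 4 ml/kg). K2EDTA plasma was sampled from 0.5 to 120 h after infusion start. Parent and M3 were measured by LC/MS/MS after protein precipitation (range 100–200,000 ng/ml). Noncompartmental analysis used nominal times.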

[3] = Clearance in cynomolgus monkey at 35 mg/kg, iv administered as single infusion for 1 hr followed single oral dose of 35 mg/kg 4-MP; type: ADME, organism-based, Macaca fascicularis; conditions: in vivo; in short: as §2
[4] = Drug metabolism in human liver cytosol assessed as ADH-mediated (S)-3-(3-(aminomethyl)-1-hydroxy-1,3-dihydrobenzo[c][1,2]oxaborol-7-yloxy)propanoicacid formation at 50 to 500 uM by spectrophotometry in presence of NAD+; type: ADME; conditions: TDE = time-dependent effect
[5] = Tmax in cynomolgus monkey at 35 mg/kg, iv administered as single infusion for 1 hr followed single oral dose of 35 mg/kg 4-MP; type: ADME, organism-based, Macaca fascicularis; conditions: in vivo
In short: (§3)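 Male cynomolgus monkeys received 35 mg/kg as a 1 h i.v. infusion (7 mg/ml in saline, pH 5; 5 ml/kg/h), either alone or 1 h after oral gavage of 4-MP (8.75 mg/ml in water, 4 ml/kg). Plasma was sampled from 0.5 to 120 h, and parent and M3 were measured by LC/MS/MS. Noncompartmental analysis used nominal times, with t1/2 = ln2/λz.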

[6] = Tmax in cynomolgus monkey at 35 mg/kg, iv administered as single infusion for 1 hr; type: ADME, organism-based, Macaca fascicularis; design: dose 35 mg/kg, route intravenous; conditions: in vivo; in short: as §3
[7] = Volume of distribution at steady state in cynomolgus monkey at 35 mg/kg, iv administered as single infusion for 1 hr; type: ADME, organism-based, Macaca fascicularis; design: dose 35 mg/kg, route intravenous; conditions: in vivo, read-out: Vdss
In short: (§4)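 Cynomolgus monkeys got a 1-h IV infusion at 35 mg/kg (7 mg/ml in saline, pH 5), either alone or 1 h after oral gavage of 4-methylpyrazole (8.75 mg/ml in water, 4 ml/kg). Plasma (K2EDTA) was sampled to 120 h and assayed by protein precipitation and LC/MS/MS (range 100–200,000 ng/ml). Vss (CL × MRT) was derived by noncompartmental analysis on nominal times; values are for males.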

[8] = Half life in cynomolgus monkey at 35 mg/kg, iv administered as single infusion for 1 hr followed single oral dose of 35 mg/kg 4-MP; type: ADME, organism-based, Macaca fascicularis; conditions: in vivo; in short: as §3
[9] = Tmax in healthy human plasma at 1500 mg, iv infusion for 1 hr as single dose; type: ADME, organism-based
In short: (§5)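 Healthy men got a single 1500 mg [14C] dose by 1 h i.v. infusion. K2EDTA blood was sampled up to 336 h. Radioactivity in blood and plasma was measured by LSC, with AMS for plasma below LLQ. Parent and M3 were measured by LC/MS/MS (5–10,000 ng/ml range). Noncompartmental analysis used actual times, with t1/2 = ln2/λz and Tmax observed directly, timed from infusion start.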

[10] = AUC (0 to t) in healthy human plasma at 1500 mg, iv infusion for 1 hr as single dose; type: ADME, organism-based; in short: as §1
[11] = Volume of distribution at steady state in healthy human plasma at 1500 mg, iv infusion for 1 hr as single dose; type: ADME, organism-based; conditions: read-out: Vdss
In short: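 Healthy males got 1500 mg by 1-h IV infusion. Plasma (K2EDTA) was sampled to 72 h, plus 96, 144 and 336 h. Parent was measured by a validated LC/MS/MS method after methanol/formic acid precipitation with a stable-isotope internal standard (range 5–10,000 ng/ml). Vss = CL × MRT from noncompartmental analysis.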

[12] = AUC (0 to infinity) in cynomolgus monkey at 35 mg/kg, iv administered as single infusion for 1 hr; type: ADME, organism-based, Macaca fascicularis; design: time infinity, dose 35 mg/kg, route intravenous; conditions: plasma; in short: as §2
[13] = Mean residence time in cynomolgus monkey at 35 mg/kg, iv administered as single infusion for 1 hr followed single oral dose of 35 mg/kg 4-MP; type: ADME, organism-based, Macaca fascicularis; conditions: in vivo; in short: as §3
[14] = Clearance in cynomolgus monkey at 35 mg/kg, iv administered as single infusion for 1 hr; type: ADME, organism-based, Macaca fascicularis; design: dose 35 mg/kg, route intravenous; conditions: in vivo; in short: as §2
[15] = Cmax in cynomolgus monkey at 35 mg/kg, iv administered as single infusion for 1 hr followed single oral dose of 35 mg/kg 4-MP; type: ADME, organism-based, Macaca fascicularis; conditions: in vivo; in short: as §2
[16] = Half life in cynomolgus monkey at 35 mg/kg, iv administered as single infusion for 1 hr; type: ADME, organism-based, Macaca fascicularis; design: dose 35 mg/kg, route intravenous; conditions: in vivo; in short: as §3
[17] = Cmax in healthy human plasma at 1500 mg, iv infusion for 1 hr as single dose; type: ADME, organism-based; design: dose 1500 mg, route intravenous; in short: as §1
[18] = Mean residence time in cynomolgus monkey at 35 mg/kg, iv administered as single infusion for 1 hr; type: ADME, organism-based, Macaca fascicularis; design: dose 35 mg/kg, route intravenous; conditions: in vivo; in short: as §3
[19] = test system: Liver cytosol; test: Drug metabolism in human liver cytosol assessed as (S)-3-(3-(aminomethyl)-1-hydroxy-1,3-dihydrobenzo[c][1,2]oxaborol-7-yloxy)propanoicacid formation at 50 to 500 uM after 3 hrs by spectrophotometry in presence of NAD+ and ADH inhibitor 4-MP; type: ADME
[20] = Clearance in healthy human plasma at 1500 mg, iv infusion for 1 hr as single dose; type: ADME, organism-based; in short: as §1
[21] = Drug metabolism assessed as purified ADH (unknown origin)-mediated (S)-3-(3-(aminomethyl)-1-hydroxy-1,3-dihydrobenzo[c][1,2]oxaborol-7-yloxy)propanoicacid formation at 50 to 500 uM by spectrophotometry in presence of NAD+; type: ADME; conditions: human, TDE = time-dependent effect
[22] = Half life in healthy human plasma at 1500 mg, iv infusion for 1 hr as single dose; type: ADME, organism-based; in short: as §5
[23] = AUC (0 to infinity) in cynomolgus monkey at 35 mg/kg, iv administered as single infusion for 1 hr followed single oral dose of 35 mg/kg 4-MP; type: ADME, organism-based, Macaca fascicularis; conditions: plasma; in short: as §2
[24] = Volume of distribution at steady state in cynomolgus monkey at 35 mg/kg, iv administered as single infusion for 1 hr followed single oral dose of 35 mg/kg 4-MP; type: ADME, organism-based, Macaca fascicularis; conditions: in vivo, read-out: Vdss; in short: as §4
[25] = Drug recovery in healthy human feces treated with [14C]GSK2251052 at 1500 mg, iv infusion for 1 hr as single dose after 0 to 120 hrs by HPLC method; conditions: in vivo
[26] = Drug recovery in healthy human feces treated with [14C]GSK2251052 at 1500 mg, iv infusion for 1 hr as single dose after 120 hrs by HPLC method; type: ADME, organism-based; conditions: in vivo
In short: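 Feces pooled over 0–120 h per subject by sample weight. About 1 g homogenate extracted twice with 4 volumes of acetonitrile:methanol:water:formic acid (50:25:25:1) under 20 min sonication. Extracts dried and reconstituted in water:methanol 90:10. Profiled by HPLC (Atlantis T3, ammonium acetate pH 4.5/methanol, 30°C) with fraction radiocounting and Orbitrap MS. Results given as % of dose, corrected for extraction recovery.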

[27] = Drug recovery in healthy human urine treated with [14C]GSK2251052 at 1500 mg, iv infusion for 1 hr as single dose after 120 to 336 hrs by HPLC method; type: ADME, organism-based; conditions: in vivo, BLD = below limit of detection
In short: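 Urine pooled by weight per subject over 0–120 h; 120–336 h pools from all subjects combined into one composite. Centrifuged at ~21,000g, then supernatant profiled by HPLC (Atlantis T3, ammonium acetate pH 4.5/methanol, 30°C) with radiochemical detection plus MS identification. Results are % of dose, corrected for centrifugation recovery measured by triplicate LSC.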

AUC(0-inf) [1]: 72500 ng·h/mL
Cmax [2]: 46000 ng/mL
clearance [3]: 3.67 mL/min/kg
Drug metabolism [4]: tde
Tmax [5]: 55.2 min
Tmax [6]: 55.2 min
Vd [7]: 3.04 L/kg
half-life [8]: 552 min
Tmax [9]: 55 min
AUC(0-t) at 1 h [10]: 72300 ng·h/mL
Vd [11]: 197 L
AUC(0-inf) [12]: 60700 ng·h/mL
MRT [13]: 11 h
clearance [14]: 10 mL/min/kg
Cmax [15]: 68.6 µg/mL
half-life [16]: 324 min
Cmax [17]: 24600 ng/mL
MRT [18]: 4.9 h
Drug metabolism [19]: metabolite_not_detected
clearance [20]: 345 mL/min
Drug metabolism [21]: tde
half-life [22]: 696 min
AUC(0-inf) [23]: 161 µg·h/mL
Vd [24]: 2.53 L/kg
SMILES: Cl.NC[C@H]1OB(O)c2c(OCCCO)cccc21

Drug recovery [25]: 1.4%
Drug recovery [26]: 1.4%
Drug recovery [27]: BLD
SMILES: NCC(O)c1cccc(OCCC(=O)O)c1O (stereo not drawn)

Drug recovery [27]: BLD
SMILES: NCC(O)c1cccc(OCCCO)c1O (stereo not drawn)
